The values that follow come from ChEMBL document CHEMBL3286091, “Novel N-linked aminopiperidine-based gyrase inhibitors with improved hERG and in vivo efficacy against Mycobacterium tuberculosis” (J Med Chem, 2014).

Converted amounts (≈) assume the structure as drawn. The source made the active and inactive calls. No cut-off for these calls is given here. Where only a bound is given, the exact number is not on record here.

Data set [1] addresses Voltage-gated inwardly rectifying potassium channel KCNH2 (Homo sapiens, UniProt Q12809). As to the kind of experiment: Inhibition of human ERG by patch clamp electrophysiological analysis. (In general: The patch-clamp technique gives a direct electrical read-out from membranes.)
A short description of data set [2]: Octanol-sodium phosphate buffer partition coefficient, log D of the compound at 10 mM at pH 7.4 by shake-flask method. In kind it is physicochemical.
Data set [3] deals with Mycobacterium tuberculosis. As to the kind of experiment: Antimycobacterial activity against wild-type Mycobacterium tuberculosis H37Rv ATCC 27294 after 16 to 18 days by BACTEC 7H12B microdilution method. The class given is functional. Background: In broth dilution the organism is exposed to a series of concentrations in liquid medium.
Data set [4] is described as follows: Apparent permeability from basolateral to apical side in human Caco2 cells. In kind it is ADME, cell-based. The following applies: Caco-2. On the technique in general: Passage across Caco-2 layers is used to estimate intestinal permeability.
Data set [5] in a line: Apparent permeability from apical to basolateral side in human Caco2 cells. In kind it is ADME, cell-based. The following applies: Caco-2.
A further data set addresses DNA gyrase subunit B (Mycobacterium smegmatis, UniProt P0C559). As to the kind of experiment: Inhibition of Mycobacterium smegmatis DNA gyrase-B ATPase activity. Further details: species or system Mycolicibacterium smegmatis.
In data set [6] the target is DNA gyrase subunit A/DNA gyrase subunit B (Mycobacterium tuberculosis (strain ATCC 25618 / H37Rv), UniProt P9WG45+P9WG47). As to the kind of experiment: Inhibition of Mycobacterium tuberculosis H37Rv DNA gyrase holoenzyme-mediated supercoiling of pBR322 DNA after 90 mins by agarose gel electrophoresis.
DNA gyrase subunit A/DNA gyrase subunit B, sequence (P9WG45 whole entry): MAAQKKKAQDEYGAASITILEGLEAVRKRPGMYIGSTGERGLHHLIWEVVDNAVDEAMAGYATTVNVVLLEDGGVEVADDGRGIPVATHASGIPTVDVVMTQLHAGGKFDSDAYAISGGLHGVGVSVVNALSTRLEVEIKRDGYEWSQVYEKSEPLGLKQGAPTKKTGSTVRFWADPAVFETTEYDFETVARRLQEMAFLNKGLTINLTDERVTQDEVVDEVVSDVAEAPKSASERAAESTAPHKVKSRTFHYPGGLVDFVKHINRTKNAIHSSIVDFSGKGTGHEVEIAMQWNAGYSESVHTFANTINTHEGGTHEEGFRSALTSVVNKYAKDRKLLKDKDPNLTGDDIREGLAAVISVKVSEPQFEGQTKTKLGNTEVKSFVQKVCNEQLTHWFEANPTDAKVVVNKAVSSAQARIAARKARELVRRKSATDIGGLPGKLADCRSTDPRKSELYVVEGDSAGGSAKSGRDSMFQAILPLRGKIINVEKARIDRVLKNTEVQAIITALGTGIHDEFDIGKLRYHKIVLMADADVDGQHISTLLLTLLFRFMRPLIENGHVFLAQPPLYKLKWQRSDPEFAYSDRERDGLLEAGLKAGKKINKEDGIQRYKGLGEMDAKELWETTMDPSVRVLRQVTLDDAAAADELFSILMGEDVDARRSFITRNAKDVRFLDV
DNA gyrase subunit A/DNA gyrase subunit B, sequence (P9WG47 whole entry): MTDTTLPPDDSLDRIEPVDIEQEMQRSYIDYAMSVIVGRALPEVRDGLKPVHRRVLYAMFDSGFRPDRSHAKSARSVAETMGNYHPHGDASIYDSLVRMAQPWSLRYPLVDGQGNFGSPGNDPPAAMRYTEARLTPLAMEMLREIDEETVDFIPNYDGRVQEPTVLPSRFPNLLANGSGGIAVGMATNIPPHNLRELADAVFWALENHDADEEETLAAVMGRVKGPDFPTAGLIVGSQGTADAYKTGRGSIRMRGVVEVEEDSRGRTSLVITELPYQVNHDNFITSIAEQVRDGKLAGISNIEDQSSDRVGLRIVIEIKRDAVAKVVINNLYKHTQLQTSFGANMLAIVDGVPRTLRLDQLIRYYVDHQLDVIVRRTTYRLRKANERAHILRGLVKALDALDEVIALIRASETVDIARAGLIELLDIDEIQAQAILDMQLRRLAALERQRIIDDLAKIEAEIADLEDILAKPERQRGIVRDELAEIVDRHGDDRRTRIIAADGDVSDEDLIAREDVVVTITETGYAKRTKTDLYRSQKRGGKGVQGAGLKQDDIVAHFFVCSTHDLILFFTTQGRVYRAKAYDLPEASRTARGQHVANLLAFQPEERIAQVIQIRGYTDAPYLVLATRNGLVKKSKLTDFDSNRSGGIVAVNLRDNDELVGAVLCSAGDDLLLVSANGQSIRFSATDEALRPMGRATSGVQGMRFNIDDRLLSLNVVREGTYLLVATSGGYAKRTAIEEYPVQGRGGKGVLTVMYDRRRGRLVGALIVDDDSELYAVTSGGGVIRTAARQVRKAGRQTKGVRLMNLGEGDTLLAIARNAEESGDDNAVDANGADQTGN
Data set [7] in a line: Oral bioavailability in rat at 40 mg/kg by LC-MS/MS analysis. In kind it is ADME, organism-based. Particulars: in vivo. A digest of the protocol:
(§1)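 Rats were dosed with the 5% dextrose (pH 4−5) formulation, 5 mg/kg iv and 40 mg/kg po. Plasma was precipitated with acetonitrile and analysed by LC−MS/MS with a carbamazepine internal standard. Parameters were derived by noncompartmental analysis.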

The nature of data set [8]: Clearance in rat at 40 mg/kg, po and 5 mg/kg, iv by LC-MS/MS analysis. In kind it is ADME, organism-based. The following applies: in vivo. An outline of the steps:
as §1

For data set [9], the system named is Mycobacterium tuberculosis. As to the kind of experiment: Bactericidal activity against Mycobacterium tuberculosis infected in human THP1 cells at 1 ug/ml for 7 days. In kind it is functional, THP-1. A digest of the protocol:
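Adherent THP-1 macrophages infected with Mtb were exposed to compound at 1 μg/mL for 7 days at 37 °C. Kill was expressed as log reduction versus the untreated control.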

Data set [10] deals with Mycobacterium tuberculosis. As to the kind of experiment: Antimycobacterial activity against Mycobacterium tuberculosis clinical isolates after 2 to 4 weeks by BACTEC 460 radiometric assay. In kind it is functional.
A short description of data set [11]: Fraction unbound in aminobenzotriazole-pretreated BALB/c mouse plasma infected with Mycobacterium tuberculosis by LC-MS/MS analysis. In kind it is ADME, cell-free.
Data set [12] relates to Mycobacterium tuberculosis. As to the kind of experiment: Bactericidal activity against Mycobacterium tuberculosis H37Rv assessed as reduction in log10CFU at 0.01 to 2 ug/ml after 10 days by time kill assay. The class given is functional. An outline of the steps:
(§2)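 Time-kill in 7H9 broth with 0.2% glycerol, 0.05% Tween 80 and 10% ADC. Serial 2-fold dilutions were added to ~3 × 10^7 cfu/mL H37Rv at 37 °C. Aliquots were plated on 7H11 at days 0, 3, 7 and 10, and plates were incubated up to 28 days at 37 °C, 5% CO2, humidified. Results are given as log10 cfu per concentration.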

Data set [13] is described as follows: Ratio of fAUC in aminobenzotriazole-pretreated Mycobacterium tuberculosis infected BALB/c mouse at 80 mg/kg, po to MIC for wild-type Mycobacterium tuberculosis H37Rv ATCC 27294. A digest of the protocol: (§3)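 PK was measured in infected, ABT-pretreated mice during efficacy dosing (oral, 5% dextrose pH 4−5) on day 18 or 19. Saphenous blood was taken at 5, 15 and 30 min and 1, 2, 4 and 6 h. Plasma was precipitated with acetonitrile and analysed by LC−MS/MS. AUC came from noncompartmental analysis; free AUC/MIC and %free T>MIC used the unbound fraction and MIC.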

The subject of data set [14] is Mycobacterium tuberculosis. As to the kind of experiment: Antimycobacterial activity against Mycobacterium tuberculosis infected in aminobenzotriazole-pretreated BALB/c mouse acute tuberculosis model assessed as reduction in bacterial burden at 80 to 160 mg/kg, po bid for 20 days. In kind it is functional, organism-based. An outline of the steps: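 Aerosol-infected BALB/c mice in BSL3, three per group. Treatment began 3 days (acute) or 4 weeks (chronic) after infection. ABT 100 mg/kg po in water was given 2 h before oral gavage of compound in 5% dextrose (pH 4−5 with acetic acid), 10 mL/kg, twice daily at 8 h intervals. Courses were 20 days (7 days/week) or 8 weeks (6 days/week). Lung homogenates were plated on 7H11 for cfu.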

Data set [15] relates to Mycobacterium tuberculosis. As to the kind of experiment: Bactericidal activity against Mycobacterium tuberculosis H37Rv after 10 days by time kill assay. The class given is functional, organism-based. An outline of the steps: as §2
The test system of another data set is Mus musculus. As to the kind of experiment: fT>MIC in BALB/c mouse infected with Mycobacterium tuberculosis at 80 mg/kg, po. An outline of the steps:
as §3

Data set [16] concerns Mycobacterium tuberculosis. As to the kind of experiment: Bactericidal activity against Mycobacterium tuberculosis H37Rv at 0.01 to 2 ug/ml by time kill assay. Particulars: TDE = time-dependent effect. In kind it is functional, organism-based. An outline of the steps: as §2

Voltage-gated inwardly rectifying potassium channel KCNH2, sequence (Q12809 whole entry): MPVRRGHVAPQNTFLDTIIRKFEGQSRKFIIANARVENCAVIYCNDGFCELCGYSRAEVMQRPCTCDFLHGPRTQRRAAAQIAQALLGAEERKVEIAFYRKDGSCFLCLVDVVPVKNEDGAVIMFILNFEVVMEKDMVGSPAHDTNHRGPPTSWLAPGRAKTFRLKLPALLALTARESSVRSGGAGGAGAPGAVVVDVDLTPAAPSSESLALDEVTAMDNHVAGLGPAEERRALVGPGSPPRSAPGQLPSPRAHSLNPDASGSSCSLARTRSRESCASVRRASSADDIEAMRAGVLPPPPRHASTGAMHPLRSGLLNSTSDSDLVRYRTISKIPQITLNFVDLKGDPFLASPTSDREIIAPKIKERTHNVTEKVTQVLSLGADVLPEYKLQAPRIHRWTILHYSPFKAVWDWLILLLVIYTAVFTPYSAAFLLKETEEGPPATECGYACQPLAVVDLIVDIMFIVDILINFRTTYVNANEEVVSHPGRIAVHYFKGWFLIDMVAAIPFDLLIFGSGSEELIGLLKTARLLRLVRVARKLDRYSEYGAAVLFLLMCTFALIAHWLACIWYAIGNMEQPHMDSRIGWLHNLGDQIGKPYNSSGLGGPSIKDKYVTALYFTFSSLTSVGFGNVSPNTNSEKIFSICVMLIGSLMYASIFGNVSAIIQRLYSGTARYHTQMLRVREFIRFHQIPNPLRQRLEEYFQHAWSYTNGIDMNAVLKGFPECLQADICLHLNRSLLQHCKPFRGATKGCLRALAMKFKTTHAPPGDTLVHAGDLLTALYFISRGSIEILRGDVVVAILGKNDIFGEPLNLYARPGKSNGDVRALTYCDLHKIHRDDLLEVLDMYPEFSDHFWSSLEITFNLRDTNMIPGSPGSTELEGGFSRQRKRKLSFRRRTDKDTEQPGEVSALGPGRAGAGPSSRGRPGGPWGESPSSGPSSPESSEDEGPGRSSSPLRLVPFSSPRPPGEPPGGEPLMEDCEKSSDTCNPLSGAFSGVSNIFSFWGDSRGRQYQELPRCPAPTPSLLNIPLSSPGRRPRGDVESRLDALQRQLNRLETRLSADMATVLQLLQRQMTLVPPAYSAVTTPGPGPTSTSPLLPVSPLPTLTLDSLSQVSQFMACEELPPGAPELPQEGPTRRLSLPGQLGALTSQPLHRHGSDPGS
DNA gyrase subunit B, sequence (P0C559 whole entry): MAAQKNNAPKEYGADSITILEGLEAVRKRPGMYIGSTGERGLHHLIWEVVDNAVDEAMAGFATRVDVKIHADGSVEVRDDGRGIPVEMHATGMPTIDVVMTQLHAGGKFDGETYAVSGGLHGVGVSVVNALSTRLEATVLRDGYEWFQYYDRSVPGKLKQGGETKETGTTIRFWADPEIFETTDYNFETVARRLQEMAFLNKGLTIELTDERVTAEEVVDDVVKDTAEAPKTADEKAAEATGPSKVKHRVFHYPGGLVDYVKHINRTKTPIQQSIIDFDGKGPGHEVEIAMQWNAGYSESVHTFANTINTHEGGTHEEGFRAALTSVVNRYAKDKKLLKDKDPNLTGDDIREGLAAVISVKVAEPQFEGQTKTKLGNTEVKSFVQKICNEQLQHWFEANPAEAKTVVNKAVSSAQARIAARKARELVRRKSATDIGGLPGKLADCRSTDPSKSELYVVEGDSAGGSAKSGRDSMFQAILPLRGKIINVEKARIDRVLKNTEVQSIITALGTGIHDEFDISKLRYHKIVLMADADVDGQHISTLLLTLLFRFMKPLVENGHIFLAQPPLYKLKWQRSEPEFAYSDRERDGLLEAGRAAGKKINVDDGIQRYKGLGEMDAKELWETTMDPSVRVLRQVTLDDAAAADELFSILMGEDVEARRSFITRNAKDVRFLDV

Turning to `COc1cnc2ccc(=O)n(CCN3CCC(NCc4cnc(C)c(C#N)n4)CC3)c2c1`, the IC50 (commonly the concentration that gives 50% inhibition) in data set [1] was determined as 69 µM. In addition, in data set [2], the logD (commonly the decadic logarithm of the distribution of all forms, ionised or not, between an organic phase and buffer at a given pH) at 10000 µM worked out at 0.89. In addition, the MIC (in general, the lowest concentration found to suppress growth) in data set [3] is 0.5 µg/mL (≈ 1.15 µM).

In the case of `CO[C@H]1/C=C/O[C@@]2(C)Oc3c(C)c(O)c4c(O)c(c(/C=N/N5CCN(C)CC5)c(O)c4c3C2=O)NC(=O)/C(C)=C\C=C\[C@H](C)[C@H](O)[C@@H](C)[C@@H](O)[C@@H](C)[C@H](OC(C)=O)[C@@H]1C` [RIFAMPIN], the MIC in [3] was 0.015 µg/mL (≈ 0.0182 µM).

Regarding `COc1ccc2ncc(=O)n(CCN3CCC(NCc4cnc(C)c(C#N)c4)CC3)c2n1`, in data set [1], the IC50 is 13 µM. This compound registered a logD at 10000 µM in data set [2] of 1.65. Moreover, 0.13 µg/mL (≈ 0.3 µM) was the least that counted as inhibitory in data set [3] (MIC).

Take `COc1cnc2ncc(=O)n(CCN3CCC(NCc4cnc(C)c(C#N)c4)CC3)c2c1`: the IC50 in data set [1] is > 100 µM. Further, the pH-dependent lipophilicity (logD) at 10000 µM in data set [2] came out at 0.38. In [3], this compound registered an MIC of 0.13 µg/mL (≈ 0.3 µM).

Take `Cc1ncc(CNC2CCN(CCn3c(=O)ccc4ncc(F)cc43)CC2)cc1C#N`: the Papp B→A (in general, the apparent permeability from the basolateral to the apical side of a cell layer) in [4] is 9.8 ×10⁻⁶ cm/s. Half-maximal inhibition in [1] (IC50) was put at 69 µM. For the same compound, the Papp A→B (in general, how fast a substance crosses the layer from the apical side) in [5] turned out to be 18 ×10⁻⁶ cm/s. In addition, in [2], the logD at 10000 µM amounted to 0.81. Moreover, in [3], the MIC is 0.25 µg/mL (≈ 0.595 µM).

In the case of `COc1cnc2ccc(=O)n(CCN3CC[C@@H](NCc4ccc5c(n4)NC(=O)CO5)[C@@H](F)C3)c2c1`, in data set [4], the apparent permeability from basolateral to apical (Papp B→A) came out at 10.8 ×10⁻⁶ cm/s. In [5], the Papp A→B was determined as 4.1 ×10⁻⁶ cm/s. Also, the logD at 10000 µM in [2] is 0.64. In [3], this compound displayed an MIC of 0.03 µg/mL (≈ 0.0622 µM).

Take `N#Cc1ccc2ccc(=O)n(CCN3CCC(NCc4cc5c(cn4)OCCO5)CC3)c2c1`: the basolateral-to-apical permeability (Papp B→A) in [4] was 38.3 ×10⁻⁶ cm/s. Besides, the IC50 is > 100 µM on DNA gyrase subunit B and 1.05 µM in data set [6]. Moreover, the Papp A→B in [5] came out at 1.9 ×10⁻⁶ cm/s. The compound further gave a logD at 10000 µM in data set [2] of 0.7. Besides, inhibition of growth in data set [3] (MIC) required 2 µg/mL (≈ 4.49 µM).

Regarding `COc1cnc2ccc(=O)n(CCN3CC[C@@H](NCc4cnc(C)c(C#N)c4)[C@@H](OC)C3)c2c1`, the apparent permeability from basolateral to apical (Papp B→A) in [4] came out at 9.9 ×10⁻⁶ cm/s. Besides, the bioavailability (in general, dose-corrected exposure relative to a reference, in per cent) in data set [7] was 73%. In data set [5], the Papp A→B was 11.7 ×10⁻⁶ cm/s. For the same compound, in [2], the logD at 10000 µM is 0.99. The compound also gave a clearance in data set [8] of 54 mL/min/kg. Moreover, in [3], the MIC stood at 0.06 µg/mL (≈ 0.13 µM).

Turning to `COc1ccc2ccc(=O)n(CCN3CCC(NCc4ccc5c(n4)NC(=O)CO5)CC3)c2n1`, the Papp B→A in data set [4] was found to be 25 ×10⁻⁶ cm/s. Further, the IC50 was > 100 µM at DNA gyrase subunit B, 21 µM in [1] and 0.15 µM in data set [6]. In data set [5], the Papp A→B was 1.1 ×10⁻⁶ cm/s. In [2], the logD at 10000 µM was 0.8. This compound also yielded a minimum inhibitory concentration (MIC) in data set [3] of 0.25 µg/mL (≈ 0.538 µM).

`COc1cnc2ccc(=O)n(CCN3CC[C@@H](NCc4cnc(C)c(C#N)c4)[C@@H](F)C3)c2c1`: the Papp B→A in data set [4] came to 7.4 ×10⁻⁶ cm/s. In addition, the bioavailability in data set [7] stood at 52%. Besides, the IC50 is 90 µM in data set [1] and 0.25 µM in [6]. In addition, the LCK in data set [9] was found to be 1.3. Moreover, in data set [5], the Papp A→B was determined as 13.6 ×10⁻⁶ cm/s. The compound also gave a pH-dependent lipophilicity (logD) at 10000 µM in data set [2] of 1.29. The clearance in data set [8] worked out at 42 mL/min/kg. For the same compound, in data set [3], the MIC was 0.06 µg/mL (≈ 0.133 µM).

As to `CC1COc2c(N3CCN(C)CC3)c(F)cc3c(=O)c(C(=O)O)cn1c23` (stereo not drawn) [OFLOXACIN], the MIC90 (usually the lowest concentration that inhibits either 90% of growth or 90% of the strains tested, depending on the study) in data set [10] was > 8 µg/mL. Moreover, the minimum inhibitory concentration (MIC) in [3] amounted to 0.5 µg/mL (≈ 1.38 µM).

For the compound `O=C1COc2ccc(CN[C@H]3CCN(CCn4c(=O)ccc5ncc(F)cc54)C[C@H]3F)nc2N1`, the Papp B→A in data set [4] is 12.3 ×10⁻⁶ cm/s. In addition, the bioavailability in data set [7] was > 100%. The fraction unbound (in general, the share of the substance not bound to proteins or other matrix) in data set [11] came out at 0.44. The log10cfu in data set [12] was >3. In addition, the Papp A→B in data set [5] turned out to be 8.1 ×10⁻⁶ cm/s. Also, the logD at 10000 µM in data set [2] was 0.47. In [8], this compound had a clearance of 63 mL/min/kg. The fAUC/MIC in data set [13] is recorded as 175. Moreover, the result in data set [14] was Active. Also, it took 0.13 µg/mL (≈ 0.276 µM) to inhibit growth in [3] (MIC). Also, the results for the Activity result in [15] and in data set [16] were “Dose-dependent effect” and “tde”, respectively. For the same compound, the “fT>MIC” value in the data set with Mus musculus stood at 58%. Also, the IC50 in data set [6] is 0.24 µM.
